Results on 15 compounds are retold here after ChEMBL document CHEMBL4406900, “Synthesis and antidepressant-like activity of novel alkoxy-piperidine derivatives targeting SSRI/5-HT1A/5-HT7” (Bioorg Med Chem Lett, 2019).

The target in series [1] is T1, 5-hydroxytryptamine receptor 1A (Homo sapiens) (UniProt P08908).
T1 sequence (whole entry): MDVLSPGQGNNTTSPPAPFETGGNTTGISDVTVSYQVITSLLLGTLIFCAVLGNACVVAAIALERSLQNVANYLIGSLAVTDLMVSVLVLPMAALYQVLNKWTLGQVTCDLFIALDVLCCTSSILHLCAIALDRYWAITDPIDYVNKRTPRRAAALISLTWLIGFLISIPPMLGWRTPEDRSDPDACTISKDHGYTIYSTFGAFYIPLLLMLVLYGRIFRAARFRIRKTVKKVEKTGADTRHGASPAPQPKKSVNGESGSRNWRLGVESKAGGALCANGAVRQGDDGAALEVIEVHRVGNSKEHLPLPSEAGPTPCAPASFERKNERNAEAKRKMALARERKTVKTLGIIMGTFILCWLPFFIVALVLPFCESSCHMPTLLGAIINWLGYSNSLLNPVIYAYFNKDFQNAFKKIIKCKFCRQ
The series can be described thus: Displacement of [3H]-8-OH-DPAT from 5HT1A receptor (unknown origin) expressed in HEK293 cells membranes at 1 uM incubated for 60 mins by scintillation counting method relative to control. The class given is cell membranes. For orientation: In a radioligand displacement assay an active substance lowers the binding of a labelled ligand.

Series [2] concerns the target T2, 5-hydroxytryptamine receptor 7 (Homo sapiens, UniProt P34969). The series can be described thus: Displacement of [3H]-LSD from 5HT7 receptor (unknown origin) expressed in CHO cell membranes at 1 uM incubated for 120 mins by scintillation counting method relative to control. The procedure, abridged:
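Single-concentration radioligand displacement on receptor-expressing cell membrane homogenates: [3H]-8-OH-DPAT with HEK-293 membranes for 5-HT1A, [3H]-LSD with CHO membranes for 5-HT7. Values are given as inhibition ratio (%).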

The target in series [3] is Sodium-dependent serotonin transporter (Rattus norvegicus) (UniProt P31652). The series can be described thus: Inhibition of rat synaptosomes 5HT transporter assessed as reduction in [3H]serotonin reuptake at 1 uM incubated for 15 mins by scintillation counting method relative to control. The format is subcellular. The procedure, abridged: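 Rat brain synaptosomes; inhibition of [3H]-5-HT incorporation through the serotonin uptake transporter at a single concentration, expressed as inhibition ratio (%).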

A short description of series [4]: Clearance in human liver microsomes at 1 uM in presence of NADPH generating system measured for 10 to 90 mins by LC-MS/MS analysis. The class given is ADME, Microsome. The following applies: read-out: CLH. The procedure, abridged:
(§1)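 Metabolic stability in rat or human liver microsomes, reported as t1/2 (min) and intrinsic clearance CL (µL/min/mg).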
(Microsomes from liver hold many membrane-bound enzymes, among them those of drug oxidation.)

In series [5] the test system is Mus musculus. The series can be described thus: Antidepressant activity in mouse assessed as decrease in immobility time at 40 mg/kg, po administrated for daily for 7 days measured 1 hr post last dose by forced swim test relative to control. The format is functional. Set-up: scale not given: the % may be the effect or the level left. Summed up:
(§2)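 Male mice, repeated oral dosing at 10, 20 or 40 mg/kg/day for 7 days. Immobility time was scored in the forced swim test. n = 10 per group, mean ± SEM, compared with a vehicle group (*P < 0.05, **P < 0.01).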

Series [6] has as its system Mus musculus. The series can be described thus: Antidepressant activity in mouse assessed as decrease in immobility time at […], po administrated for daily for 7 days measured 1 hr post last dose by tail suspension test relative to control. The format is functional. Details: scale not given: the % may be the effect or the level left.
The target of series [7] is T3, 5-hydroxytryptamine receptor 1A (Homo sapiens, UniProt P08908).
T3 sequence (P08908 whole entry): T1 sequence (whole entry)
The series can be described thus: Displacement of [3H]-8-OH-DPAT from 5HT1A receptor (unknown origin) expressed in HEK293 cells membranes incubated for 60 mins by scintillation counting method. The class given is cell membranes.

For series [8], the target named is T2, 5-hydroxytryptamine receptor 7. The series can be described thus: Displacement of [3H]-LSD from 5HT7 receptor (unknown origin) expressed in CHO cell membranes incubated for 120 mins by scintillation counting method. The procedure, abridged: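 For 5-HT7, [3H]-LSD displacement binding was run on CHO cell membrane homogenates. Ki came from 8 concentrations, each tested in duplicate.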

Series [9] addresses Sodium-dependent serotonin transporter (Rattus norvegicus, UniProt P31652). The series can be described thus: Inhibition of rat synaptosomes 5HT transporter assessed as reduction in [3H]serotonin reuptake incubated for 15 mins by scintillation counting method. The format is subcellular. Summed up: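 Serotonin uptake transporter assay: inhibition of [3H]-5-HT incorporation into rat brain synaptosomes. IC50 was derived from 8 concentrations, each in duplicate.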

Series [10] in a line: Half life in rat liver microsomes at 1 uM in presence of NADPH generating system measured for 10 to 90 mins by LC-MS/MS analysis. The class given is ADME, Microsome. The procedure, abridged:
as §1

Series [11] can be described thus: Clearance in rat liver microsomes at 1 uM in presence of NADPH generating system measured for 10 to 90 mins by LC-MS/MS analysis. The format is ADME, Microsome. The settings on record: read-out: CLH. The procedure, abridged:
as §1

Series [12] is described as follows: Half life in human liver microsomes at 1 uM in presence of NADPH generating system measured for 10 to 90 mins by LC-MS/MS analysis. The format is ADME, Microsome. Summed up:
as §1

For series [13], the system named is Mus musculus. The series can be described thus: Antidepressant activity in mouse assessed as decrease in immobility time at 10 mg/kg, po administrated for daily for 7 days measured 1 hr post last dose by forced swim test relative to control. The class given is functional. Details: scale not given: the % may be the effect or the level left. The procedure, abridged:
as §2

Series [14] concerns Mus musculus. The series can be described thus: Antidepressant activity in mouse assessed as decrease in immobility time at 20 mg/kg, po administrated for daily for 7 days measured 1 hr post last dose by forced swim test relative to control. The class given is functional. Details: scale not given: the % may be the effect or the level left. Summed up:
as §2

For series [15], the system named is Mus musculus. The series can be described thus: Antidepressant activity in mouse assessed as decrease in immobility time at 10 mg/kg, po administrated for daily for 7 days measured 1 hr post last dose by tail suspension test relative to control. The format is functional. Set-up: scale not given: the % may be the effect or the level left. The procedure, abridged:
(§3)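 Tail suspension test in male mice after 7 days of repeated PO dosing at 10, 20 or 40 mg/kg/day. Immobility time was recorded with n = 10 per group, given as mean ± SEM and tested against vehicle (*P < 0.05, **P < 0.01).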

Series [16] concerns Mus musculus. The series can be described thus: Antidepressant activity in mouse assessed as decrease in immobility time at 20 mg/kg, po administrated for daily for 7 days measured 1 hr post last dose by tail suspension test relative to control. Set-up: scale not given: the % may be the effect or the level left. The format is functional. The procedure, abridged: as §3

Chain of Sodium-dependent serotonin transporter (Rattus norvegicus) (P31652 whole entry): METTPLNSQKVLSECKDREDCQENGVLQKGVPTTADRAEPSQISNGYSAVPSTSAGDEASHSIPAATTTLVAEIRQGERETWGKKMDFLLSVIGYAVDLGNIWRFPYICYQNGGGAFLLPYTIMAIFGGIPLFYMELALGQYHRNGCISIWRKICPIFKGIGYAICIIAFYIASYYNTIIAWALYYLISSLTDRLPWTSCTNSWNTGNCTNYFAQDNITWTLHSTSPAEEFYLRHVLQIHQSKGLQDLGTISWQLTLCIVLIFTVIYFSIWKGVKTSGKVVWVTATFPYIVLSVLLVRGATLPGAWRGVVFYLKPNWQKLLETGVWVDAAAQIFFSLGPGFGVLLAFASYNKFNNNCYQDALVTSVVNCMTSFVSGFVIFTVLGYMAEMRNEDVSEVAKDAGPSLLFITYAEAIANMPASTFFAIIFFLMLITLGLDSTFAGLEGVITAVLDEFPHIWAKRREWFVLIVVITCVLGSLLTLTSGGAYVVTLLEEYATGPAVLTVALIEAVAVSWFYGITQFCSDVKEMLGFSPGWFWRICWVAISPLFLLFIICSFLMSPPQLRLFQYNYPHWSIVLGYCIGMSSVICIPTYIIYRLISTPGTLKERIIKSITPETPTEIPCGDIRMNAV
T2 sequence (P34969 whole entry): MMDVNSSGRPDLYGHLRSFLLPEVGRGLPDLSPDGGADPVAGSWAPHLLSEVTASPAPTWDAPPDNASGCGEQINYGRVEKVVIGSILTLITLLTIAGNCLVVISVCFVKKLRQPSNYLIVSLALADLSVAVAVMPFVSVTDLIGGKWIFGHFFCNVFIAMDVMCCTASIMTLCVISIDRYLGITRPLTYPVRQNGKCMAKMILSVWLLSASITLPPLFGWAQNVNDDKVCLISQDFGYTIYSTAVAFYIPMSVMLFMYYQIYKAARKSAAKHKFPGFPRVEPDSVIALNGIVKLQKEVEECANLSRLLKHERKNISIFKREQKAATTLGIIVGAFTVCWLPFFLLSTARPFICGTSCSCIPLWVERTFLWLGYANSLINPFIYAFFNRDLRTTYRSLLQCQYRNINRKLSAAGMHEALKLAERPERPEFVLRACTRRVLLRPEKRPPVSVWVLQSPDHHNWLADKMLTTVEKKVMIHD
Chain of Sodium-dependent serotonin transporter (P31652 whole entry): as the sequence (P31652 whole entry) above

Usually inhibition stands for the change of the read-out against control, counted positive when it falls. For the compound `COc1ccc(-c2cc(F)ccc2OCCN2CCC(c3c[nH]c4ccc(F)cc34)CC2)cc1`, the inhibition in series [1] was found to be 98.7%; in [2], 95.9%; in series [3], 12.3%.

As for `Fc1ccc(OCCN2CCC(c3c[nH]c4ccc(F)cc34)CC2)c(-c2ccccc2F)c1`, the inhibition in series [1] was determined as 97.8%; in series [2] it was 88.7%; in series [3], 97.1%.

Consider `Fc1ccc(OCCCN2CCC(c3c[nH]c4ccc(F)cc34)CC2)c(-c2ccccc2)c1`, for which the results for the inhibition in series [1], in [2] and in series [3] were 97.7%, 76.1% and 87%, respectively.

For the compound `N#Cc1ccc(-c2cc(F)ccc2OCCN2CCC(c3c[nH]c4ccc(F)cc34)CC2)cc1`, the inhibition in series [1] is 97.5%; in series [2], 95.8%; in series [3], 63%.

For `Fc1ccc(OCCN2CCC(Cc3c[nH]c4ccc(F)cc34)CC2)c(-c2ccccc2)c1`, the inhibition worked out at 72.3% in series [1], 97.2% in [2] and 101% in series [3].

As to `Cc1ccc(Sc2ccccc2N2CCNCC2)c(C)c1` [VORTIOXETINE], the inhibition stood at 92.5% in series [2] and 101% in series [3]. For the same compound, in series [4], the microsomal CLint at 1 µM turned out to be 6.5 µL/min/mg. The Activity in the series with Mus musculus [5] worked out at 52%; in the series on Mus musculus [6], 48%.

Take `Fc1ccc(OCCCN2CCC(Cc3c[nH]c4ccc(F)cc34)CC2)c(-c2ccccc2)c1`: the inhibition amounted to 81.9% in series [1], 86.4% in series [2] and 102% in [3].

With `COc1ccc2c(c1)[C@]13CCCC[C@@H]1[C@H](C2)N(C)CC3` [DEXTROMETHORPHAN], in series [4], the microsomal CLint at 1 µM was determined as 31 µL/min/mg.

On to `Cc1ccc(-c2cc(F)ccc2OCCN2CCC(c3c[nH]c4ccc(F)cc34)CC2)cc1`, for which the inhibition in series [1] was 94.5%; in [2], 86.2%; in series [3], 38.9%.

On to `Fc1ccc(OCCN2CCC(c3c[nH]c4ccc(F)cc34)CC2)c(-c2ccc(Cl)cc2)c1`, for which the results for the inhibition in series [1], in series [2] and in series [3] were 95%, 80.3% and 27.3%, respectively.

What is called Ki is the equilibrium dissociation constant of an inhibitor or competing ligand from its target. As usually defined, the IC50 is the concentration at which inhibition is half-maximal. As usually defined, the half-life is the time in which the quantity being followed falls by half. As to `Fc1ccc(OCCN2CCC(c3c[nH]c4ccc(F)cc34)CC2)c(-c2ccccc2)c1`, the inhibition in series [1] was determined as 94.2%; in series [2], 90.4%; in series [3], 96.3%. Besides, the Ki in series [7] was found to be 12 nM; in [8], 25 nM. Also, in [9], the IC50 is 177 nM. For the same compound, the values for the half-life at 1 µM in series [10] and in [12] were 34.5 min and 61.5 min, respectively. Also, the microsomal CLint at 1 µM is 40.2 µL/min/mg in series [11] and 22.5 µL/min/mg in series [4]. Also, the Activity in the series on Mus musculus [13] was 17%; with Mus musculus [14], 8%; with Mus musculus [5], 22%; in the series on Mus musculus [15], 10%; in the series on Mus musculus [16], 22%; in the series with Mus musculus [6], 24%.

On to `Fc1ccc(-c2cc(F)ccc2OCCN2CCC(c3c[nH]c4ccc(F)cc34)CC2)cc1`, for which the inhibition in [1] was determined as 97.4%; in series [2] it was 86.5%; in series [3], 90.6%.

Regarding `Fc1ccc2[nH]cc(C3CCN(CCOc4ccc(F)c(-c5ccccc5)c4)CC3)c2c1`, the inhibition in series [1] is 96.9%; in [2] it was 54.2%; in [3] it was 66.6%.

With `Fc1cccc(-c2cc(F)ccc2OCCN2CCC(c3c[nH]c4ccc(F)cc34)CC2)c1`, the inhibition in [1] is 95.9%; in series [2] it was 91%; in series [3] it was 94.3%. Also, the Ki in series [7] was determined as 17 nM; in series [8], 35 nM. The IC50 in series [9] was determined as 85 nM. The half-life at 1 µM amounted to 22.9 min in series [10] and 61.4 min in series [12]. In addition, the microsomal CLint at 1 µM turned out to be 60.4 µL/min/mg in series [11] and 22.6 µL/min/mg in [4]. In addition, the Activity in the series with Mus musculus [13] is 20%; in the series on Mus musculus [14], 6%; with Mus musculus [5] it was 27%; in the series on Mus musculus [15] it was 8%; in the series on Mus musculus [16] it was 2%; in the series with Mus musculus [6] it was 17%.

As for `Fc1ccc(OCCN2CCC(CCc3c[nH]c4ccc(F)cc34)CC2)c(-c2ccccc2)c1`, the inhibition in series [1] amounted to 54.3%; in series [2], 94.3%; in series [3], 99.8%.
